Measured values reported in ChEMBL document CHEMBL4000173, “An evaluation of central penetration from a peripherally administered oxytocin receptor selective antagonist in nonhuman primates” (Bioorg Med Chem, 2017).
pKi: −log10 of the molar value.

Experiments:
[1] = Cmax in rhesus monkey plasma at 202 ug administered via intranasal nebulization for 8 mins by LC-MS method; assay type: ADME, cell-free, Macaca mulatta; design: dose 202 ug, route nasal; conditions: inhaled or intranasal
Outline: (§1)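 Anesthetised male rhesus macaques (Telazol IM, propofol IV) inhaled drug in propylene glycol (low 120 μg/ml, high 6.15 mg/ml) by pediatric nebuliser and face mask for 8 min; dose was taken from nebuliser residue. Plasma (stored −80 C) was spiked with internal standard and extracted by solid-liquid extraction with ethyl acetate, then dried and redissolved in water/methanol/formic acid 70:30:0.1. It was measured in duplicate by C18 LC-MS/MS against a rhesus-plasma calibration. Recovery was about 86%.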

[2] = Tmax in rhesus monkey plasma at 202 ug administered via intranasal nebulization for 8 mins by LC-MS method; assay type: ADME, cell-free, Macaca mulatta; conditions: inhaled or intranasal
Outline: (§2)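 Four male rhesus macaques, 5 years old, 9–13 kg, under Telazol (4–5 mg/kg IM) then IV propofol. Dose in propylene glycol given by face mask from a pediatric nebulizer for 8 min. Lumbar CSF collected by passive drip at 60 and 120 min; blood-tinged CSF excluded. Plasma solid-phase extracted with ethyl acetate. LC-MS/MS in duplicate against an internal standard and a 0.8–10 pg/ml calibration curve. ke = (lnC1 − lnC2)/(t2 − t1), confirmed by semi-log regression; t1/2 = 0.693/ke.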

[3] = Cmax in rhesus monkey CSF at 202 ug administered via intranasal nebulization for 8 mins by LC-MS method; assay type: ADME, Macaca mulatta, Cerebrospinal fluid; design: dose 202 ug, route nasal; conditions: inhaled or intranasal
Outline: (§3)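 Four male rhesus macaques (5 yr, 9–13 kg) under IM Telazol, then IV propofol. Drug in propylene glycol (low 120 μg/ml, high 6.15 mg/ml) was aerosolised for 8 min by pediatric nebuliser through a face mask. Dose was taken from the nebuliser residue. Lumbar CSF was collected by passive drip at 60 and 120 min; blood-tinged samples were discarded. CSF was run unprocessed by LC-MS/MS in duplicate against an artificial-CSF calibration (0.8–10 pg/ml) with internal standard.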

[4] = Tmax in rhesus monkey CSF at 202 ug administered via intranasal nebulization for 8 mins by LC-MS method; assay type: ADME, Macaca mulatta, Cerebrospinal fluid; conditions: inhaled or intranasal; outline: as §2
[5] = Cmax in rhesus monkey plasma at 7690 ug administered via intranasal nebulization for 8 mins by LC-MS method; assay type: ADME, cell-free, Macaca mulatta; design: dose 7690 ug, route nasal; conditions: inhaled or intranasal; outline: as §1
[6] = Tmax in rhesus monkey plasma at 7690 ug administered via intranasal nebulization for 8 mins by LC-MS method; assay type: ADME, cell-free, Macaca mulatta; conditions: inhaled or intranasal; outline: as §2
[7] = Cmax in rhesus monkey CSF at 7690 ug administered via intranasal nebulization for 8 mins by LC-MS method; assay type: ADME, Macaca mulatta, Cerebrospinal fluid; design: dose 7690 ug, route nasal; conditions: inhaled or intranasal; outline: as §3
[8] = Tmax in rhesus monkey CSF at 7690 ug administered via intranasal nebulization for 8 mins by LC-MS method; assay type: ADME, Macaca mulatta, Cerebrospinal fluid; conditions: inhaled or intranasal; outline: as §2
[9] = Cmax in rhesus monkey plasma at 6150 ug, im by LC-MS method; assay type: ADME, organism-based, Macaca mulatta; design: dose 6150 ug, route intramuscular
Outline: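 Anesthetised male rhesus macaques (n=2; Telazol IM, propofol IV) received 6.15 mg in propylene glycol (6.15 mg/ml) injected into the inner thigh muscle. Plasma was spiked with internal standard and extracted by solid-liquid extraction with ethyl acetate, then redissolved in water/methanol/formic acid 70:30:0.1. It was quantified in duplicate by C18 LC-MS/MS against a rhesus-plasma calibration curve.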

[10] = Tmax in rhesus monkey plasma at 6150 ug, im by LC-MS method; assay type: ADME, organism-based, Macaca mulatta
Outline: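 Male rhesus macaques (5 yr, 9–13 kg), anaesthetised with Telazol IM then IV propofol drip, given 6.15 mg in propylene glycol (6.15 mg/ml) into inner thigh muscle (n=2). Plasma separated, stored −80 C, extracted by solid-liquid phase with ethyl acetate plus internal standard. LC-MS/MS (C18, water/methanol/formic acid) in duplicate against calibration curve in rhesus plasma; time of maximum plasma concentration taken.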

[11] = Cmax in rhesus monkey CSF at 1650 ug, im by LC-MS method; assay type: ADME, organism-based, Macaca mulatta, Cerebrospinal fluid; design: dose 1650 ug, route intramuscular
[12] = Elimination rate constant in rhesus monkey plasma at 202 to 7690 ug administered via intranasal nebulization for 8 mins by LC-MS method; assay type: ADME, cell-free, Macaca mulatta; conditions: inhaled or intranasal; outline: as §2
[13] = Half life in rhesus monkey plasma at 202 to 7690 ug administered via intranasal nebulization for 8 mins by LC-MS method; assay type: ADME, cell-free, Macaca mulatta; conditions: inhaled or intranasal; outline: as §2
[14] = Elimination rate constant in rhesus monkey CSF at 7690 ug administered via intranasal nebulization for 8 mins by LC-MS method; assay type: ADME, Macaca mulatta, Cerebrospinal fluid; conditions: in vivo, inhaled_or_intranasal; outline: as §2
[15] = Half life in rhesus monkey CSF at 7690 ug administered via intranasal nebulization for 8 mins by LC-MS method; assay type: ADME, Macaca mulatta, Cerebrospinal fluid; conditions: in vivo, inhaled_or_intranasal; outline: as §2
Rhesus monkey [16] = experiment: Activity at OXTR in rhesus monkey assessed as concentration in CSF required to elicit behavioral effects at 7.69 mg administered via intranasal nebulization for 8 mins; assay type: functional, Macaca mulatta
Outline: (§4)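 Estimated OXTR-relevant CSF targets for male rhesus macaques. Values come from OT levels before and after aerosolized IN OT (24 IU) reported in earlier work. They assume a 10 ml total CSF volume and scale from the in vitro Ki, which was measured by displacing 2 nM [3H]OT.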

Rhesus monkey [17] = experiment: In vivo antagonist activity at OXTR in rhesus monkey assessed as concentration in CSF required to displace endogenous oxytocin at 7.69 mg administered via intranasal nebulization for 8 mins; assay type: functional, Macaca mulatta; outline: as §4
Rhesus monkey [18] = experiment: Activity at OXTR in rhesus monkey assessed as concentration in CSF required to elicit behavioral effects at 6.15, im; assay type: functional, Macaca mulatta; outline: as §4
Rhesus monkey [19] = experiment: In vivo antagonist activity at OXTR in rhesus monkey assessed as concentration in CSF required to displace endogenous oxytocin at 6.15, im; assay type: functional, Macaca mulatta; outline: as §4
Brain = experiment: Drug uptake in Sprague-Dawley rat brain at 126 to 295 uCi, iv administered as 30 mins bolus infusion after 15 to 90 mins by PET imaging method; assay type: ADME, organism-based; conditions: in vivo
[20] = Drug uptake in Sprague-Dawley rat skull at 126 to 295 uCi, iv administered as 30 mins bolus infusion after 15 to 90 mins by PET imaging method; assay type: ADME, organism-based; conditions: in vivo
[21] = Drug uptake in Sprague-Dawley rat muscle at 126 to 295 uCi, iv administered as 30 mins bolus infusion after 15 to 90 mins by PET imaging method; assay type: ADME, organism-based, Muscle tissue; conditions: in vivo
[22] = Drug uptake in Sprague-Dawley rat skull at 340 to 390 uCi, im up to 120 mins by PET imaging method; assay type: ADME, organism-based; conditions: in vivo, 2 h
Outline: (§5)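 Female Sprague-Dawley rats, 200–330 g, under 4–5% isoflurane in oxygen. [18F]tracer, 340–390 μCi in 100 μl, injected IM just above the knee of the hind leg. PET starting 15 min post injection, 2 h scan, with 7 min Co-57 transmission scan. Time-activity curves of mean nCi/cc, n=3.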

[23] = Drug uptake in Sprague-Dawley rat muscle at 340 to 390 uCi, im up to 120 mins by PET imaging method; assay type: ADME, organism-based, Muscle tissue; conditions: in vivo, 2 h; outline: as §5
Oxytocin receptor = molecular target: T1, Oxytocin receptor (Homo sapiens, UniProt P30559); experiment: Displacement of [3H]Oxytocin from human OXTR expressed in CHO cell membranes after 90 mins by liquid scintillation counting method
T1 sequence (P30559 whole entry): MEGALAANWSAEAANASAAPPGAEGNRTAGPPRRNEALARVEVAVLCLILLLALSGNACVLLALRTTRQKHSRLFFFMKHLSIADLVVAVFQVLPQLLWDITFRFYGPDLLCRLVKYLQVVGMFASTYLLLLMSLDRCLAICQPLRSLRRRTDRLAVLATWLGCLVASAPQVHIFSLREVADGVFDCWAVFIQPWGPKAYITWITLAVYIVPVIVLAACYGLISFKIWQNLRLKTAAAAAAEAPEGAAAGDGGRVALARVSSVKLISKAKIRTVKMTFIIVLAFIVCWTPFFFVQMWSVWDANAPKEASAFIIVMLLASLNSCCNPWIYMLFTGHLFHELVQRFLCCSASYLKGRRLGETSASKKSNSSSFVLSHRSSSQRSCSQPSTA

CS(=O)(=O)N1CCC(Oc2ccc(CC(=O)N3CCC(N4C(=O)CCc5ccccc54)CC3)c(OCCF)c2)CC1
Cmax [1]: 1.16 ng/mL
Tmax [2]: 5 min
Cmax [3]: 0.00736 ng/mL
Tmax [4]: 2 h
Cmax [5]: 156 ng/mL
Tmax [6]: 0.25 h
Cmax [7]: 0.0972 ng/mL
Tmax [8]: 1 h
Cmax [9]: 740 ng/mL
Tmax [10]: 1 h
Cmax [11]: 0.478 ng/mL
k el at 8 min [12]: 0.0004 s⁻¹
half-life [13]: 0.483 h
Kel [14]: 0.007 min⁻¹
t1/2 [15]: 1.6 h
Activity (Rhesus monkey [16]): 24 pM
Activity (Rhesus monkey [17]): 56 pM
Activity (Rhesus monkey [18]): 24 pM
Activity (Rhesus monkey [19]): 56 pM

CS(=O)(=O)N1CCC(Oc2ccc(CC(=O)N3CCC(N4C(=O)CCc5ccccc54)CC3)c(OCC[18F])c2)CC1
Drug uptake (Brain): Active
Drug uptake [20]: Active
Drug uptake [21]: Active
Drug uptake [22]: Active
Drug uptake [23]: Active

Cc1ccccc1N1CCN(S(=O)(=O)CC23CCC(CC2NC(=O)C(N)CCS(C)(=O)=O)C3(C)C)CC1 (stereo not given)
pKi (Oxytocin receptor): 7.77
